Bioassay records from PubChem BioAssay.
Pyk2 oligo antag = antagonists of human Pyk2 oligomerization; Q14289; Q293 cells, Pyk2 FERM NanoBiT luminescence; hits give low values; z-score (the deposit names both 25 µM and 10 µM); 99,000 compounds, 0.83% hits; AID 1347419;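 active = Z-score of -3 or lower, scaled per plate to the spread of control and sample wells; inactive = z-score above -3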;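 also: negative z-score means lost luminescence so less FERM oligomerization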
MT1-MMP txn act = activates MT1-MMP transcription. HT1080 MT1-MMP promoter luciferase reporter, luminescence, overnight; hits give high values. activation factor at 10 µM. 86,000 compounds, 0.16% hits;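 active = activation factor of at least 2 for MT1-MMP transcription at 10 µM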
HUVEC inhibit = inhibitors of human endothelial cell proliferation | viability, % at 10 µM (by protocol) | 86,000 compounds, 1.1% hits | HUVEC proliferation, CellTiter-Glo luminescence, 72 h; hits give low values | AID 648;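 active = viability at or below 30%; inactive = viability above 30%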;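 also: 100% = median luminescence of DMSO-only cell control wells on each plate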
H69AR growth 86K = growth inhibitors of human H69AR lung tumor cells; viability, % at 10 µM; H69AR lung tumor viability, ATP luminescence, 72 h; hits give low values; 85,000 compounds, 6% hits; AID 598;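 active = viability at or below 40%; inactive = viability above 40%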;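 also: multidrug resistant small cell line overexpressing MRP-1 efflux transporter; 100% = mean luminescence of untreated control wells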
Jurkat tox 60K = cytotoxicity toward Jurkat cells; Jurkat E6.1 viability, ATP luminescence, 48 h; inhibition, % at 4 µM; 56,000 compounds, 1.2% hits; AID 463;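 active = inhibition above the mean inhibition of all tested compounds plus 3 SD, cut at about 28% in these data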
Fibroblast inh = blocks proliferation of human lung fibroblasts; LL 47 human lung fibroblast viability, ATP luminescence; hits give low values; viability, % at 10 µM; 85,000 compounds, 1.1% hits;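 active = viability at or below 50% in the single dose screen; inactive = viability above 50%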;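 also: compound exposure lasted 72 h before the ATP readout; 100% = median luminescence of untreated cell-only wells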
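Material: human LL 47 lung fibroblast cells; quantity: 1,150 cells/well; medium: IMEM plus 15% FBS; doses: 0.1% DMSO in all compound wells; timing: overnight attachment after seeding, then 72 h compound exposure at 37 °C; detection: CellTiter-Glo luminescence; measure: % viability of median cell-only signal; controls: cell-only wells, no compound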
Starred values were filed as active, the others as inactive; · = no result shown. Sampled rows, rich in hits. Any-hit rate of the full collection: about 5.9%.

SMILES | Pyk2 oligo antag | MT1-MMP txn act | HUVEC inhibit | H69AR growth 86K | Jurkat tox 60K | Fibroblast inh
CCc1nc2ccccc2c(C(=O)OCC(=O)Nc2cccc(S(=O)(=O)N3CCOCC3)c2)c1C | -4.7* | 1 | 57 | 22* | · | 76
Cc1ccnc(N/C=C(\C#N)c2nc(-c3cccc(Br)c3)cs2)c1 | -0.31 | · | · | · | · | ·
Cc1ccc(NC(=O)CN2CC(C)SC2=NC2CCCCC2)cc1 (centres undefined) | -0.16 | 0.1 | 100 | 90 | 2 | 98
COc1ccc(-c2cn3ccccc3n2)cc1OC | -0.14 | 1.4 | 78 | 51 | 1 | 78
CC(=O)Oc1cccc(N2C(=O)c3ccc(C(=O)O)cc3C2=O)c1 | 0.12 | 1.1 | 97 | 2.0* | 1 | 93
O=C(CC(c1ccccc1)c1ccccc1)Nc1ccc(Cl)cn1 | -0.65 | 1.2 | 81 | 17* | · | 85
CCOC(=O)C(C)Sc1nc(-c2ccc(OC)cc2)nc2c1c(=O)n(C)c(=O)n2C (centres undefined) | · | 1 | 60 | 41 | -6 | 82
COc1ccc(CN(Cc2cc3ccc(C)cc3[nH]c2=O)Cc2nnnn2C2CCCC2)cc1 | -0.32 | 1 | 67 | 25* | -1 | 92
Nc1[nH]nc2nc(N3CCOCC3)nc(-c3ccccc3)c12 | -0.67 | 1.2 | 90 | 62 | · | 82
CCCC(O)(c1ccc(Cl)cc1)C(CN1CCOCC1)c1ccccc1 (centres undefined) | · | · | 106 | 40* | · | 96
CN(C)S(=O)(=O)c1ccc(C(=O)NCc2nnc(SCC(=O)Nc3ccc(F)cc3)n2-c2ccc(F)cc2)cc1 | 0.71 | · | · | · | · | ·
N#Cc1nc(N2CCCC2)nc(N2CCCC2)n1 | 0.78 | 1 | 89 | 85 | 22 | 77
O=C(CCC1CCCC1)N1CCN(C2CCCC2)CC1 | 0.39 | 1 | 94 | 88 | -4 | 87
Cc1cc(NC(=O)COC(=O)c2ccc(S(=O)(=O)N3CCCc4ccccc43)cc2)no1 | 0.19 | 0.8 | 68 | 23* | 64* | 75
COC(=O)[C@@]1(C)C=C[C@@H](Cc2ccccc2)N1C | · | 1 | · | · | · | ·
COc1ccc(/C=N/n2cc(-c3ccccc3)nc2N)cc1 | 1.3 | 1.3 | 59 | 18* | -2 | 82
COc1ccc(C(=O)CSc2nnc(Cn3cnc4ccccc43)o2)cc1 | -0.41 | 1 | 54 | 75 | 92* | 92
O=[N+]([O-])c1ccc(O)c(N=Cc2sc3ccccc3c2O)c1 | -2.1 | · | · | · | · | ·
O=C(NCC1CCCO1)c1sc(=S)n2c1[nH]c(=O)c1ccc(C(=O)N3CCCCC3)cc12 (centres undefined) | -2.9 | 1 | 73 | 73 | 11 | 98
CC(C)CNC(=O)c1coc(=O)c(Br)c1 | 0.66 | · | 84 | 0.8* | · | 27*
O=C(NC1CC1)c1cccc(Nc2ccc(-c3ccc4c(c3)OCCO4)nn2)c1 | -3.4* | 1.1 | 73 | 32* | 9 | 83
Cn1c(-c2sc3cc(C(F)(F)F)cnc3c2-c2cccnc2)n[nH]c1=S | -0.24 | 1.2 | 105 | 32* | · | 100
Cc1cccc(NC(=S)NC(=O)/C=C/c2ccco2)n1 | 0.02 | 1.6 | 82 | 33* | · | 90
Cc1ccc(C)c(-n2nnnc2Sc2nnnn2-c2ccccc2)c1 | -2.9 | 0.6 | 15* | 2.3* | 30* | 24*
Cc1ccc(-n2c(Cn3nc(C(F)(F)F)cc3C)n[nH]c2=S)cc1 | 1.6 | · | · | · | · | ·
SMILES | Pyk2 oligo antag | MT1-MMP txn act | HUVEC inhibit | H69AR growth 86K | Jurkat tox 60K | Fibroblast inh
COC(=O)c1c(NC(=O)CN2C(=O)C(=O)N(CC(C)C)C2=O)sc2c1CCCCC2 | 0.36 | · | · | · | · | ·
Cc1c(O)c(O)cc2c1oc1c3ccccc3oc(=O)c21 | · | 1.1 | · | · | · | ·
Cc1ccc(S(=O)(=O)NCc2ccncc2)cc1 | 1.4 | 1 | 104 | 106 | 76* | 99
COc1ccc(NC(=O)NCCCN2CCCC2=O)c(OC)c1 | 0.63 | 1 | 93 | 82 | · | 97
Cc1c(NC(=O)c2cc3nc(-c4ccccc4)cc(C)n3n2)c(=O)n(-c2ccccc2)n1C | -0.71 | 1.1 | 93 | 86 | 4 | 95
C=CCS(=O)(=O)c1nc2ccccc2s1 | 0.25 | 1.1 | 81 | 1.1* | · | 77
COc1ccc(N=C2NC(=O)S/C2=C\c2ccc(N(C)C)cc2)cc1 | -3.1* | 1.4 | 103 | 74 | · | 93
Cc1ccc(-n2c(C)nnc2SCC(=O)Nc2ccccc2)cc1 | -0.16 | 1 | 94 | 103 | · | 97
COc1cccc(-c2nnc(NC(=O)c3ccc(S(=O)(=O)N4CCOCC4)cc3)o2)c1 | -1.5 | 1 | 15* | 20* | 0 | 69
CCn1c(SCC(=O)c2c[nH]c3ccccc23)nnc1-c1cccs1 | -0.79 | 1 | 87 | 46 | 58* | 98
COC(=O)c1[nH]c2c(c1C)C(=O)CC(c1ccccc1)C2 (centres undefined) | 0.25 | · | 46 | 19* | 98* | 59
CCOC(=O)N1CCN(S(=O)(=O)c2ccc(C(=O)Nc3ccc4c(c3)C(=O)NC4=O)cc2)CC1 | 0.96 | · | · | · | · | ·
CCCCOC(=O)Nc1ccc(C(C)C)cc1 | -0.92 | 2.2* | 98 | 91 | · | 96
CCCCC(O)(CCN1CCOCC1)c1ccc(Cl)cc1 (centres undefined) | 0.36 | 1.1 | 99 | 97 | · | 98
Cc1ccc([N+](=O)[O-])cc1N=C(c1cccc([N+](=O)[O-])c1)N1CCOCC1 | -1.4 | · | · | · | · | ·
Cc1cccc(C)c1NC(=O)C(c1ccccc1)N1CCC1=O (centres undefined) | 0.83 | · | · | · | · | ·
Cc1cccc(-n2nnnc2SC(C)C(=O)NCCC2=CCCCC2)c1 (centres undefined) | -0.06 | 1.1 | 103 | 35* | · | 95
N#Cc1c(NCCN)nc(-c2ccccc2)c2c1CCCC2 | -0.12 | 1.1 | 89 | 6.0* | · | 66
Cc1conc1NC(c1cccs1)c1ccc2cccnc2c1O (centres undefined) | · | 0.8 | 24* | 19* | 30* | 3.1*
COc1ccccc1OCCC(=O)OCC(=O)Nc1ncc(Cl)cc1Cl | 0.78 | 1.1 | 90 | 71 | 0 | 95
Cc1cccc(S(=O)(=O)Nc2ccc(C)c3c2OC(C)(C)C3)c1 | -0.65 | · | 90 | 84 | · | 93
O=C(NCCN1CCOCC1)c1cnn2c(-c3ccccc3)cc(-c3ccccc3)nc12 | -1.2 | · | · | · | · | ·
O=C(c1ccco1)N(Cc1cc2ccccc2[nH]c1=O)C1CCCCC1 | -0.46 | 1 | 105 | 77 | -2 | 93
